Published values from different studies.
Each line is one published result; the experiments were not run side by side.
Target: Mitogen-activated protein kinase kinase kinase 5 (MAP3K5, Homo sapiens, UniProt Q99683)
Sequence (Q99683 1-1374, as in one of the studies): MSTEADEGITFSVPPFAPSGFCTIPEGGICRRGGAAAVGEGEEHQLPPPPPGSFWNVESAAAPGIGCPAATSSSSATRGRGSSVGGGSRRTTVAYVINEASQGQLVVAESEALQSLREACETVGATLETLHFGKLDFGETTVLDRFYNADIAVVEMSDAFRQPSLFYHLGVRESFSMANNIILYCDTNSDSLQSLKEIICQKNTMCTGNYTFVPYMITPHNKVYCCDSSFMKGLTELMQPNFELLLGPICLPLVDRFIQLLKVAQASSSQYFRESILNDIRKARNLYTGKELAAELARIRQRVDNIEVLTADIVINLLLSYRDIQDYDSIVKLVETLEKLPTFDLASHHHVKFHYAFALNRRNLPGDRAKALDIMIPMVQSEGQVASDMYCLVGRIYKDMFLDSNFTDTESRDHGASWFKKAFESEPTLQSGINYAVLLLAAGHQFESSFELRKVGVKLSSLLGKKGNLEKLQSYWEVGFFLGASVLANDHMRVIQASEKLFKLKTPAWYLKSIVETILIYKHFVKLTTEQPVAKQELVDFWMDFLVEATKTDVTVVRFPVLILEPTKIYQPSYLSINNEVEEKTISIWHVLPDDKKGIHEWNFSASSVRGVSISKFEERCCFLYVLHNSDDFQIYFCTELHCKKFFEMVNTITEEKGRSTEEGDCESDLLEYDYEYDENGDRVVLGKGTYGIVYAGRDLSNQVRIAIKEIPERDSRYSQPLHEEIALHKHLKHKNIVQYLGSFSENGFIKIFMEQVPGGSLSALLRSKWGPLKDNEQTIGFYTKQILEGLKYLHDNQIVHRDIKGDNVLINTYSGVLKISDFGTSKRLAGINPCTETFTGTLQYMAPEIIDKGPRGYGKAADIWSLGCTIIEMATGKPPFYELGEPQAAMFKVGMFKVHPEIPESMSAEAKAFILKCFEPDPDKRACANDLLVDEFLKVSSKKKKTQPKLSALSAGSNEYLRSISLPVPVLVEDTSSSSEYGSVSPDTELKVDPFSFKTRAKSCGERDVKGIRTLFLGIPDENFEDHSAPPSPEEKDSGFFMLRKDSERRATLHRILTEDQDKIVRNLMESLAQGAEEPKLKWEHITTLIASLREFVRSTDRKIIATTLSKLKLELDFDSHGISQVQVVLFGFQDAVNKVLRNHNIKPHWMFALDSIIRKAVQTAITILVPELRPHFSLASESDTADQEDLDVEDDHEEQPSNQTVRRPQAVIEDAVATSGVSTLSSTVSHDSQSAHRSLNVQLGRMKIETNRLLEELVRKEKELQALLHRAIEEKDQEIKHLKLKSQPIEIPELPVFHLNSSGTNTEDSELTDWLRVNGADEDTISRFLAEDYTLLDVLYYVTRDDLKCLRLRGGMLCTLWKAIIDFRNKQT

SMILES	assay	setting	remaining binding [%]
c1cnn2ncc(-c3ccnc(N4CCC45COC5)n3)c2c1	binding	1 µM	100
O=C(c1ccc(Nc2ncc(Cl)c(-c3ccc(Cl)s3)n2)cc1)N1CCC(N2CCCC2)CC1	binding, competition with immobilised ligand	1 µM	100
O=C(O)[C@@H]1[C@@H](Cn2nnc3ccccc3c2=O)CC[C@H]1C(=O)c1ccc(OCCC2CCOCC2)cc1	cell-free assay, competition with immobilised ligand	1 µM	94
CCN1CCN(Cc2ccc(C(=O)Nc3ccc(C)c(Oc4ccc5c(c4)CC(=O)N5)c3)cc2C(F)(F)F)CC1	binding, competition with immobilised ligand	1 µM	100
COc1cnc(Nc2cccc(S(N)(=O)=O)c2)nc1N1CCN(c2ccccc2)CC1	binding, competition with immobilised ligand	1 µM	100
C[C@@H]1CN(c2cc(-c3nn(C)c4ccc(OC5(C)CC5)cc34)ncn2)C[C@H](C)O1	cell-free assay, competition with immobilised ligand	1 µM	100
N[C@@H]1CCN(c2nccc(-c3cnn4ncccc34)n2)C1	binding	1 µM	100
N#Cc1ccc(Nc2ccc3[nH]c(=O)[nH]c3c2)c(Cl)c1	cell-free assay, competition with immobilised ligand	1 µM	90
O=C(c1ccc(Nc2nccc(-c3cc4ccccc4s3)n2)cc1)N1CCC(N2CCCC2)CC1	binding, competition with immobilised ligand	1 µM	100
O=C(Nc1ccc(Oc2ccc(F)cc2)cc1)N1CCc2ncccc2[C@H]1c1ccc(F)cc1	cell-free assay, competition with immobilised ligand	1 µM	87
CN(CCCC(F)(F)F)c1nccc(-c2cnn3ncccc23)n1	binding	1 µM	76
c1cncc(-c2cccc(Nc3nccc(NC4CCCCC4)n3)c2)c1	binding, competition with immobilised ligand	10 µM	100
Cc1cnn2ncc(-c3ccnc(N(C)C)n3)c2c1	binding	1 µM	100
O=C(NCCCN1CCOCC1)c1ccc(Nc2nccc(-c3cc4ccccc4s3)n2)cc1	binding, competition with immobilised ligand	1 µM	100
COc1ncc2cc3ccccc3nc2c1C#N	cell-free assay, competition with immobilised ligand	5 µM	96
Cc1cc(C)c(-n2ccn3nc(-c4cccnc4)cc23)cc1NC(=O)c1cc(C#N)cc(S(F)(F)(F)(F)F)c1	cell-free assay, competition with immobilised ligand	0.1 µM	100
O=C(Nc1c[nH]nc1C(=O)NC1CCNCC1)c1cc(F)cc(F)c1	binding, competition with immobilised ligand	1 µM	100
CN(C)c1nccc(-c2cnn3ncccc23)n1	binding	1 µM	87
COc1cc(-c2cn(C3CCc4ccccc4N(CC(F)(F)F)C3=O)nn2)ccc1-n1ccc(C)n1 (stereo not drawn)	cell-free assay, competition with immobilised ligand	1 µM	100
Nc1ncc2c(n1)-c1c([nH]c3ccc(C#CC4CC4)cc13)CCCC2	binding, competition with immobilised ligand	1 µM	100
CN(C)c1ncc(F)c(-c2cnn3ncccc23)n1	binding	1 µM	100
